# Screening data: PubChem, The Scripps Research Institute Molecular Screening Center
# OX1R antag-1 = antagonists of human orexin 1 receptor; AID 434989; actives 0.43% (n = 330,000); CHO/OX1R cells, Fluo-8 calcium fluorescence, orexin A; inhibition, % at 5 µM;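 active means inhibition above its plate's threshold, mean inhibition of all tested compounds on the plate plus 3 SD, cut at about 37% in these data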;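 further: 0% = orexin A challenge wells and 100% = SB-334867-A antagonist wells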
# Target sequence (O43613 whole entry, looked up): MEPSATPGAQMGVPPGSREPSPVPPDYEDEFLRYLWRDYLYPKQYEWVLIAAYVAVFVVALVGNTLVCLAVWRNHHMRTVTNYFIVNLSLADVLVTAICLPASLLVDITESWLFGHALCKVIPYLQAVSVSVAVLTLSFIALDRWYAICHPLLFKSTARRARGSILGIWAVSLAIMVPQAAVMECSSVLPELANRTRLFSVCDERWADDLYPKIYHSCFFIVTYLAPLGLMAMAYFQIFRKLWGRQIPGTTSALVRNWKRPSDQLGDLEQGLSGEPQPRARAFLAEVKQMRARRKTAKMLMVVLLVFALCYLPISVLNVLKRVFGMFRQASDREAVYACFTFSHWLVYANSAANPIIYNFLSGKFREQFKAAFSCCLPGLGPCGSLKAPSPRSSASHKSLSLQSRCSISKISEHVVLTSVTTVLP
# TAAR1 antagonist = antagonists of human TAAR1; CHO RD-HGA16 TAAR1, Fluo-8 calcium fluorescence, antagonist; inhibition, % at 3 µM; actives 1.5% (n = 360,000); AID 624466;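 active means inhibition above a per-plate cutoff, the mean inhibition of test compounds on that plate plus 3 SD, cut at about 49% in these data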;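 further: 0% = DMSO plus EC80 beta-PEA response and 100% = DMSO alone without agonist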
#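 Assay system: CHO-derived RD-HGA16 cells stably expressing human TAAR1 plus Gα16. Timing: 140 s kinetic read after compound, 140 s after agonist. Technique: kinetic Fluo-8 calcium fluorescence measurement. Measure: % inhibition of agonist calcium response.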
# GPR7 antag = human neuropeptides B/W receptor 1 antagonism | P48145 | actives 1.1% (n = 290,000) | GPR7-expressing cells, fluorescence antagonist assay | inhibition, % at 4.4 µM; in the data active means inhibition above about 16%, passing the limit was not always enough;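 further: cells stimulated with the agonist NPW; 0% = agonist with vehicle and 100% = vehicle without agonist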
# OX1R antag-2 = blocks the human orexin 1 receptor. O43613. AID 485270. OX1R-expressing cells, FRET antagonist read-out. actives 1.8% (n = 330,000). inhibition, % at 6.6 µM; in the data active means inhibition mostly above about 38%, no sharp cut-off; inactive means mostly below about 40%;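 further: 0% = agonist challenge alone and 100% = reference antagonist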
# TAAR1 agonist = human TAAR1 agonism | Q96RJ0 | CHO RD-HGA16 TAAR1, Fluo-8 calcium fluorescence; vehicle wells 0%, saturating PEA agonist 100% | activation, % at 3 µM | actives 0.99% (n = 360,000) | AID 624467;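 active means activation above the mean activation of all test compounds in the run plus 3 SD, cut at about 38% in these data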
#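 Assay system: CHO-derived RD-HGA16 cells with stable Gα16 and human TAAR1; timing: 17-24 h seeding, 75 min 37 °C dye, 30 min RT; read-out: % activation from peak over basal fluorescence ratio, DMSO-to-PEA scaled; measured by: kinetic Fluo-8 calcium fluorescence; benchmarks: low control DMSO, high control PEA (EC100); doses: 3 µM single concentration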
# CHO parental Ca = counter-screen for OX1R antagonists: effect in parental CHO cells | parental CHO-K1, ATP-induced calcium, Fluo-8 fluorescence | inhibition, % at 5.6 µM | actives 0.63% (n = 330,000) | AID 463079;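 active means inhibition above that plate's mean sample inhibition plus 3 SD, cut at about 26% in these data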;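 further: 0% = ATP-challenged DMSO wells and 100% = DMSO wells without ATP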
#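 Assay system: untransfected parental CHO cell line. Also added: ATP agonist challenge. Dosing: one dose, 5.6 µM nominal. Measured by: Fluo-8 fluorescence. Read-out: % inhibition. Benchmarks: ATP wells versus no-ATP DMSO wells. Repeats: no replicates.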
# * = called active by the depositor; nt = no result shown. A selection: hits, their analogues and other compounds. The true share with any hit is near 4.5%.
SMILES,OX1R antag-1,TAAR1 antagonist,GPR7 antag,OX1R antag-2,TAAR1 agonist,CHO parental Ca
CCc1c(C)nc(SCC(=O)c2cccs2)c(C#N)c1C,-4,9,8,64*,12,-6
C=CCCC(=O)N1C[C@H]2CON(C)[C@H]2C[C@H]1c1ccc(-n2ccnc2)cc1,nt,2,nt,nt,-1,nt
CCCCOc1ccc(CC(=O)NO)cc1,0,-18,-16,4,2,44*
Cc1cccc(N(C(=O)c2snc(C(N)=O)c2N)C(C(=O)NC2CCCC2)c2ccncc2)c1 (configuration not stated),-40,-5,-14,10,-6,-26
CCNC(=O)C(=O)Nc1ccc2c(c1)N(S(=O)(=O)c1cccs1)CCC2,-17,-7,nt,18,1,-12
COc1ccc(NC(=O)c2cc3c(=O)n(C)c4ccccc4c3n2C)cc1OC,-21,5,-8,43*,4,-11
F[B-](F)(F)c1cncnc1,nt,-8,nt,nt,1,nt
O=C(OCC(=O)N1CCCCCC1)c1ccc([N+](=O)[O-])cc1Cl,-26,3,-1,46*,7,2
Cc1cc(Cl)ccc1NC(=S)NCCC(c1ccccc1)c1ccccc1,45*,36,-15,52,9,37*
Cc1ccccc1-n1c(SCc2csc(Nc3ccccc3)n2)nnc1-c1cccnc1,2,2,-8,69*,2,-18
COc1ccc(OC)c(NC(=O)CCNS(=O)(=O)c2cccc3nsnc23)c1,-25,-11,-5,46,9,-6
C=CCN=C1NC(CCc2ccccc2)C(C(=O)OC)=C(C)N1C (configuration not stated),nt,-12,nt,nt,1,nt
CCCCCCCC[n+]1cccc2c3ccccc3ccc21,36,1,67*,20,1,63*
CC1(C)Cc2cccc(OCC(=O)OCc3nnc(-c4ccccc4)o3)c2O1,-22,-10,nt,3,0,-14
CCC(C)Sc1cc(-c2nc3cc(C)ccn3c2NC2CCCCC2)ccc1OC (configuration not stated),22,21,nt,8,10,-2
O=S1(=O)N[C@H](Cc2ccccc2)COc2cc(N3CCN(Cc4ccccc4F)CC3)ccc21,nt,-4,nt,nt,2,nt
O=C(O)CSc1c2ccccc2cc2ccccc12,7,14,-3,54*,2,-9
CN(C)CCCN(C(=O)COc1ccc(Cl)cc1)c1nc2ccc(F)cc2s1,-19,5,0,8,41*,-2
CC1CCN(S(=O)(=O)c2ccc(NC(=O)[C@@H]3CCCN3C(=O)c3cccs3)cc2)CC1,-12,-17,nt,-1,2,-23
Cc1c(C(=O)Nc2ccncc2)sc2nc(-c3ccc(F)cc3)cn12,-5,3,-8,13,10,77*
COc1cccc2cc(C(=O)NCC3CCCO3)c(=O)oc12 (configuration not stated),-8,1,-10,77*,0,-4
O=C(Nc1cccc2c1CCCC2)c1cccc(F)c1,-22,-29,-20,11,9,-16
CCN(c1ccccc1)c1nc(Cl)nc2c1cnn2C,nt,-17,nt,nt,3,nt
Oc1ccc(O)c(Cc2nc3ccccc3s2)c1,-1,11,33*,11,11,18
CN(C)CCN(Cc1cc2cc3c(cc2nc1Cl)OCO3)C(=O)c1ccco1,-8,1,-5,6,-1,-5
SMILES,OX1R antag-1,TAAR1 antagonist,GPR7 antag,OX1R antag-2,TAAR1 agonist,CHO parental Ca
COc1cc(/C=C2\SC(=S)N(NS(=O)(=O)c3ccccc3)C2=O)ccc1O,24,0,-9,47,16,44*
N#Cc1ccc2nc(-c3ccc(CN4CCC5(CC4)CNc4ccccc45)cc3)c(-c3ccccc3)nc2c1,nt,19,nt,nt,0,nt
CCN(CC(=O)Nc1ccc(NC(C)=O)cc1)C(=O)c1c(C)nn(-c2ccc(F)cc2)c1Cl,-17,54*,nt,1,15,-21
O=C(COC(=O)c1ccccc1)NCc1cccs1,-6,-6,-11,5,0,-6
Nc1[nH]c(C(=O)c2ccccc2)c(-c2ccccc2C(F)(F)F)c1C(=O)c1c[nH]c2ccccc12,nt,-22,nt,nt,3,nt
COC(=O)c1cc2c(c3c4cc(OC)ccc4n(S(=O)(=O)c4ccc(OC)cc4)c13)C(=O)N(Cc1ccc(C(F)(F)F)cc1)C2,nt,-26,nt,nt,0,nt
COc1ccc(CCNC(=O)CCOc2ccc(C)cc2)cc1OC,-18,-16,-8,17,-1,-5
OCCC1CN(Cc2ccccc2OC2CCCC2)CCN1Cc1ccsc1 (configuration not stated),-25,-4,20*,6,9,-21
COc1ccc2[nH]c(=O)c(CNc3cccc(C)c3)cc2c1,-14,-5,2,48*,1,-17
COc1ccc(C2=NOC(Cn3nc(C(=O)NCc4cccc(C(F)(F)F)c4)cc3-c3ccccc3)C2)cc1 (configuration not stated),1,55*,nt,24,11,19
CCCCS(=O)(=O)N1CCCc2nc(-c3ccccc3)ccc21,nt,-16,nt,nt,-1,nt
CC(C)c1ccc(NC2CCCN(C(=O)c3n[nH]c4c3CCC4)C2)cc1 (configuration not stated),-25,-19,12,3,5,-17
COc1ccc2oc(C(=O)N3CCN(S(=O)(=O)c4c(C)c(C)cc(C)c4C)CC3)c(C)c2c1,nt,17,nt,nt,8,nt
CC1CC1C(=O)OCC(=O)NC(=O)c1ccc(C(C)(C)C)cc1 (configuration not stated),-22,10,nt,10,18,-7
CCCOc1cccc(-c2cc(C(=O)N/N=C/c3cccnc3)c3ccccc3n2)c1,nt,54*,-17,nt,4,nt
O=C(C1CCCCC1)N1CCc2[nH]c3ccc(F)cc3c2C1,-8,-12,-5,2,12,-9
COc1ccc(NC(=S)Nc2cccc([N+](=O)[O-])c2)cc1,-2,16,3,8,8,-2
CCOC(=O)c1[nH]c(C)c(C(=O)Nc2ccc(Cl)cc2)c1C,1,36,4,6,39*,10
Cc1cccc(Cn2nc(C)c(NC(=O)c3ccc(F)cc3)c2C)c1,-3,-16,11,9,0,5
